Source: ChEMBL document CHEMBL4689842, “EUbOPEN Chemogenomics Library wave 1” (2021)

Test system: Fibroblast
Test: Multiplex assay against human fibroblast
Assay type: toxicity, cell-based
In short: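 Live cells carried four stains from seeding: Hoechst33342, BioTracker Green Microtubule Cytoskeleton Dye, MitoTracker Red and Annexin V Alexa Fluor 680. They were imaged on a CQ1 microscope at 37°C and 5% CO2 after compound addition. Using CellPathfinder machine-learning gating, cells were split into Hoechst high-intensity objects or normal cells, normal cells into healthy, pyknosed or fragmented nuclei, and pyknosed cells into mitotic or apoptotic; tubulin, mitochondrial-mass and membrane-permeability phenotypes are per cents of healthy-nucleus cells.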

[1] = 12 h, 1 µM, compound concentration 1 uM, replicate 1
[2] = 12 h, 1 µM, compound concentration 1 uM, replicate 2
[3] = 12 h, 10 µM, compound concentration 10 uM, replicate 1
[4] = 12 h, 10 µM, compound concentration 10 uM, replicate 2
[5] = 24 h, 1 µM, compound concentration 1 uM, replicate 1
[6] = 24 h, 1 µM, compound concentration 1 uM, replicate 2
[7] = 24 h, 10 µM, compound concentration 10 uM, replicate 1
[8] = 24 h, 10 µM, compound concentration 10 uM, replicate 2
[9] = 48 h, 1 µM, compound concentration 1 uM, replicate 1
[10] = 48 h, 1 µM, compound concentration 1 uM, replicate 2
[11] = 48 h, 10 µM, compound concentration 10 uM, replicate 1
[12] = 48 h, 10 µM, compound concentration 10 uM, replicate 2

CC(C)Oc1ccccc1C(=O)Nc1ccccc1C(=O)Nc1cccc(S(=O)(=O)C(F)(F)F)c1
Population Apoptotic (%) [1]: 75%
Population Fragmented Nuclei (%) [1]: 23%
Population Healthy Nuclei (%) [1]: 49%
Population Hoechst High Intensity Objects (%) [1]: 14%
Population Membrane Permeable-Phenotype (%) [1]: 16%
Population Mitochondria Different-Phenotype (%) [1]: 22%
Population Mitotic Cells (%) [1]: 25%
Population Normal (%) [1]: 85%
Population Pyknosed Nuclei (%) [1]: 26%
Population Tubulin-Different-Phenotype (%) [1]: 62%
Total Cell Count [1]: 158
Population Apoptotic (%) [2]: 33%
Population Fragmented Nuclei (%) [2]: 20%
Population Healthy Nuclei (%) [2]: 74%
Population Hoechst High Intensity Objects (%) [2]: 5%
Population Membrane Permeable-Phenotype (%) [2]: 10%
Population Mitochondria Different-Phenotype (%) [2]: 45%
Population Mitotic Cells (%) [2]: 66%
Population Normal (%) [2]: 94%
Population Pyknosed Nuclei (%) [2]: 6%
Population Tubulin-Different-Phenotype (%) [2]: 37%
Total Cell Count [2]: 62
Population Apoptotic (%) [3]: 61%
Population Fragmented Nuclei (%) [3]: 39%
Population Healthy Nuclei (%) [3]: 34%
Population Hoechst High Intensity Objects (%) [3]: 11%
Population Membrane Permeable-Phenotype (%) [3]: 35%
Population Mitochondria Different-Phenotype (%) [3]: 47%
Population Mitotic Cells (%) [3]: 38%
Population Normal (%) [3]: 88%
Population Pyknosed Nuclei (%) [3]: 25%
Population Tubulin-Different-Phenotype (%) [3]: 23%
Total Cell Count [3]: 137
Population Apoptotic (%) [4]: 90%
Population Fragmented Nuclei (%) [4]: 17%
Population Healthy Nuclei (%) [4]: 71%
Population Hoechst High Intensity Objects (%) [4]: 4%
Population Membrane Permeable-Phenotype (%) [4]: 97%
Population Mitochondria Different-Phenotype (%) [4]: 92%
Population Mitotic Cells (%) [4]: 10%
Population Normal (%) [4]: 96%
Population Pyknosed Nuclei (%) [4]: 10%
Population Tubulin-Different-Phenotype (%) [4]: 100%
Total Cell Count [4]: 53
Population Apoptotic (%) [5]: 61%
Population Fragmented Nuclei (%) [5]: 25%
Population Healthy Nuclei (%) [5]: 51%
Population Hoechst High Intensity Objects (%) [5]: 11%
Population Membrane Permeable-Phenotype (%) [5]: 10%
Population Mitochondria Different-Phenotype (%) [5]: 22%
Population Mitotic Cells (%) [5]: 38%
Population Normal (%) [5]: 88%
Population Pyknosed Nuclei (%) [5]: 22%
Population Tubulin-Different-Phenotype (%) [5]: 65%
Total Cell Count [5]: 168
Population Apoptotic (%) [6]: 33%
Population Fragmented Nuclei (%) [6]: 21%
Population Healthy Nuclei (%) [6]: 66%
Population Hoechst High Intensity Objects (%) [6]: 7%
Population Membrane Permeable-Phenotype (%) [6]: 11%
Population Mitochondria Different-Phenotype (%) [6]: 58%
Population Mitotic Cells (%) [6]: 66%
Population Normal (%) [6]: 92%
Population Pyknosed Nuclei (%) [6]: 11%
Population Tubulin-Different-Phenotype (%) [6]: 35%
Total Cell Count [6]: 57
Population Apoptotic (%) [7]: 79%
Population Fragmented Nuclei (%) [7]: 40%
Population Healthy Nuclei (%) [7]: 37%
Population Hoechst High Intensity Objects (%) [7]: 12%
Population Membrane Permeable-Phenotype (%) [7]: 21%
Population Mitochondria Different-Phenotype (%) [7]: 71%
Population Mitotic Cells (%) [7]: 20%
Population Normal (%) [7]: 87%
Population Pyknosed Nuclei (%) [7]: 21%
Population Tubulin-Different-Phenotype (%) [7]: 23%
Total Cell Count [7]: 127
Population Apoptotic (%) [8]: 100%
Population Fragmented Nuclei (%) [8]: 17%
Population Healthy Nuclei (%) [8]: 56%
Population Hoechst High Intensity Objects (%) [8]: 11%
Population Membrane Permeable-Phenotype (%) [8]: 91%
Population Mitochondria Different-Phenotype (%) [8]: 94%
Population Mitotic Cells (%) [8]: 0%
Population Normal (%) [8]: 88%
Population Pyknosed Nuclei (%) [8]: 27%
Population Tubulin-Different-Phenotype (%) [8]: 98%
Total Cell Count [8]: 55
Population Apoptotic (%) [9]: 70%
Population Fragmented Nuclei (%) [9]: 30%
Population Healthy Nuclei (%) [9]: 57%
Population Hoechst High Intensity Objects (%) [9]: 14%
Population Membrane Permeable-Phenotype (%) [9]: 14%
Population Mitochondria Different-Phenotype (%) [9]: 13%
Population Mitotic Cells (%) [9]: 29%
Population Normal (%) [9]: 85%
Population Pyknosed Nuclei (%) [9]: 12%
Population Tubulin-Different-Phenotype (%) [9]: 49%
Total Cell Count [9]: 163
Population Apoptotic (%) [10]: 60%
Population Fragmented Nuclei (%) [10]: 29%
Population Healthy Nuclei (%) [10]: 67%
Population Hoechst High Intensity Objects (%) [10]: 7%
Population Membrane Permeable-Phenotype (%) [10]: 4%
Population Mitochondria Different-Phenotype (%) [10]: 1%
Population Mitotic Cells (%) [10]: 40%
Population Normal (%) [10]: 92%
Population Pyknosed Nuclei (%) [10]: 3%
Population Tubulin-Different-Phenotype (%) [10]: 55%
Total Cell Count [10]: 154
Population Apoptotic (%) [11]: 78%
Population Fragmented Nuclei (%) [11]: 69%
Population Healthy Nuclei (%) [11]: 24%
Population Hoechst High Intensity Objects (%) [11]: 10%
Population Membrane Permeable-Phenotype (%) [11]: 14%
Population Mitochondria Different-Phenotype (%) [11]: 46%
Population Mitotic Cells (%) [11]: 21%
Population Normal (%) [11]: 89%
Population Pyknosed Nuclei (%) [11]: 6%
Population Tubulin-Different-Phenotype (%) [11]: 48%
Total Cell Count [11]: 232
Population Apoptotic (%) [12]: 50%
Population Fragmented Nuclei (%) [12]: 66%
Population Healthy Nuclei (%) [12]: 29%
Population Hoechst High Intensity Objects (%) [12]: 9%
Population Membrane Permeable-Phenotype (%) [12]: 21%
Population Mitochondria Different-Phenotype (%) [12]: 65%
Population Mitotic Cells (%) [12]: 50%
Population Normal (%) [12]: 90%
Population Pyknosed Nuclei (%) [12]: 3%
Population Tubulin-Different-Phenotype (%) [12]: 55%
Total Cell Count [12]: 175
